Activity calls are given as the source filed them. The calls are words filed in the database; no cut-off is given here.
Experiments:
Cytochrome P450 2C9 = Cytochrome P450 2C9 (Homo sapiens, UniProt P11712); experiment: Inhibition of CYP2C9 (unknown origin); assay type: ADME
[1] = molecular target: T1, Cytochrome P450 11B2, mitochondrial (Rattus norvegicus, UniProt P30099); experiment: Inhibition of rat CYP11B2 expressed in V79 cells incubated for 1 hr before 11-deoxycorticosterone substrate addition by HTRF-based assay; assay type: cell-based; settings: v79, 1 h
T1 sequence (P30099 whole entry): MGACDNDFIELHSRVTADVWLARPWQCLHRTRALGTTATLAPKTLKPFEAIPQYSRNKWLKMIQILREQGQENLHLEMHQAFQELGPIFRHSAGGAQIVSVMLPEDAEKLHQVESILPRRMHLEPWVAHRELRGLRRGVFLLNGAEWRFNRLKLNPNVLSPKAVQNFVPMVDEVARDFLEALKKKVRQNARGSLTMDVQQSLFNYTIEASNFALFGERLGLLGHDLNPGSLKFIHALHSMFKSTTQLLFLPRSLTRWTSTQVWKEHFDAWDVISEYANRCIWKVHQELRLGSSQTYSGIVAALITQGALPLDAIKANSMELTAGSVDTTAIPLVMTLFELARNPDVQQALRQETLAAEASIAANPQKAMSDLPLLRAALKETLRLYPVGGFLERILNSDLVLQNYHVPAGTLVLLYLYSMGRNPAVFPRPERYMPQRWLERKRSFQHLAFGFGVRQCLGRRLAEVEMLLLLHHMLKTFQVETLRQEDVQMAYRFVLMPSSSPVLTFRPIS

[2] = molecular target: T2, Steroid 17-alpha-hydroxylase/17,20 lyase (Homo sapiens, UniProt P05093); experiment: Inhibition of human CYP17 expressed in COS7 cells incubated for 1 hr before 17-hydroxypregnenolone substrate addition by EIA method; assay type: cell-based, COS-7
T2 sequence (P05093 whole entry): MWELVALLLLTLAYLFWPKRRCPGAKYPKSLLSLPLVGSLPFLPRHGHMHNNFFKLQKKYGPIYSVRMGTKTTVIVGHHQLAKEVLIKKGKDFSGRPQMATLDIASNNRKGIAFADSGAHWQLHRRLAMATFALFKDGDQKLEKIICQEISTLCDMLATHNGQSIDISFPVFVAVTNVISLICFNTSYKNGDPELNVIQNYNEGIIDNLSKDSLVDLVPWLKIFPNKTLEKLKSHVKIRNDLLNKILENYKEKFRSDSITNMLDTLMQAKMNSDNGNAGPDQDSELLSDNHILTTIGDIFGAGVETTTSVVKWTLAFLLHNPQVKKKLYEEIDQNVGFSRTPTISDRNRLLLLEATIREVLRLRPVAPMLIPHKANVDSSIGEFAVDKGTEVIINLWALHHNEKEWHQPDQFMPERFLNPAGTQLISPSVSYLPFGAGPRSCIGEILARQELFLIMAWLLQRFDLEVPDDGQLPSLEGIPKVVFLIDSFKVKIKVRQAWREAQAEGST

Rattus norvegicus = experiment: Dose normalized AUC in Sprague-Dawley rat at 2 mg/kg, po or 1 mg/kg, iv by LC-MS/MS method; assay type: ADME, organism-based; settings: in vivo
Method in brief: (§1)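 In the rat pharmacokinetic study, AUC was normalized for dose (μM·h·kg/mg), plasma clearance was expressed in mL/min/kg, and oral bioavailability was calculated.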

Homo sapiens [3] = species: Homo sapiens; experiment: Selectivity index, ratio of IC50 for human CYP11B1 to IC50 for human CYP11B2
Method in brief: (§2)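 Human CYP11B2 and CYP11B1 inhibition was tested in cell-based assays. Selectivity was taken as the hCYP11B1 IC50 divided by the hCYP11B2 IC50.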

V79 = experiment: Inhibition of rhesus monkey CYP11B2 expressed in V79 cells incubated for 1 hr before 11-deoxycorticosterone substrate addition by HTRF-based assay; assay type: cell-based; settings: Macaca mulatta
[4] = Oral bioavailability in Sprague-Dawley rat at 2 mg/kg by LC-MS/MS method; assay type: ADME, organism-based; settings: in vivo; method in brief: as §1
Cytochrome P450 3A4 = Cytochrome P450 3A4 (Homo sapiens, UniProt P08684); experiment: Inhibition of CYP3A4 (unknown origin); assay type: ADME
[5] = Fraction unbound in rat plasma at […] incubated for 4 hrs by equilibrium dialysis and LC/MS method; assay type: ADME, cell-free
[6] = Plasma clearance in Sprague-Dawley rat at 2 mg/kg, po or 1 mg/kg, iv by LC-MS/MS method; assay type: ADME, organism-based; method in brief: as §1
Homo sapiens [7] = species: Homo sapiens; experiment: Selectivity index, ratio of IC50 for CYP19 (unknown origin) to IC50 for human CYP11B2
[8] = Intrinsic clearance in rat liver microsomes at […] incubated for 10 mins before NADPH addition by LC/MS method; assay type: ADME; settings: read-out: CLH
Cytochrome P450 2D6 = Cytochrome P450 2D6 (Homo sapiens, UniProt P10635); experiment: Inhibition of CYP2D6 (unknown origin); assay type: ADME
Aromatase = molecular target: T3, Aromatase (Homo sapiens, UniProt P11511); experiment: Inhibition of CYP19 (unknown origin) using MFC substrate incubated for 30 mins
T3 sequence (P11511 whole entry): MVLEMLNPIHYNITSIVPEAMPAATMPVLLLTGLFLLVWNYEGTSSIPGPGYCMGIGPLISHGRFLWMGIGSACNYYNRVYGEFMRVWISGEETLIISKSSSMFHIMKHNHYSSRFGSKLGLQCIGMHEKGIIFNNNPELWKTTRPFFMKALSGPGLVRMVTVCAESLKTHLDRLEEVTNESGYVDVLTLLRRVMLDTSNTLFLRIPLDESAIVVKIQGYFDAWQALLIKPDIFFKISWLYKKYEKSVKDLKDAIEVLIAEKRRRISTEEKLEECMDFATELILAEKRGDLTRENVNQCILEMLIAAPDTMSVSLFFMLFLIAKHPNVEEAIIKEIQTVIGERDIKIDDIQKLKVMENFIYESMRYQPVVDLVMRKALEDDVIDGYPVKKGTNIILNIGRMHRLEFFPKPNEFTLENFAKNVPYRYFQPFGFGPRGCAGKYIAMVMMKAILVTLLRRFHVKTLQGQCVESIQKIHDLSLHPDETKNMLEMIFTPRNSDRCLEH

Steroid 21-hydroxylase = molecular target: T4, Steroid 21-hydroxylase (Homo sapiens, UniProt P08686); experiment: Inhibition of human CYP21 expressed in COS7 cells incubated for 1 hr before […] substrate addition by HTRF-based assay; assay type: cell-based, COS-7
T4 sequence (P08686 whole entry): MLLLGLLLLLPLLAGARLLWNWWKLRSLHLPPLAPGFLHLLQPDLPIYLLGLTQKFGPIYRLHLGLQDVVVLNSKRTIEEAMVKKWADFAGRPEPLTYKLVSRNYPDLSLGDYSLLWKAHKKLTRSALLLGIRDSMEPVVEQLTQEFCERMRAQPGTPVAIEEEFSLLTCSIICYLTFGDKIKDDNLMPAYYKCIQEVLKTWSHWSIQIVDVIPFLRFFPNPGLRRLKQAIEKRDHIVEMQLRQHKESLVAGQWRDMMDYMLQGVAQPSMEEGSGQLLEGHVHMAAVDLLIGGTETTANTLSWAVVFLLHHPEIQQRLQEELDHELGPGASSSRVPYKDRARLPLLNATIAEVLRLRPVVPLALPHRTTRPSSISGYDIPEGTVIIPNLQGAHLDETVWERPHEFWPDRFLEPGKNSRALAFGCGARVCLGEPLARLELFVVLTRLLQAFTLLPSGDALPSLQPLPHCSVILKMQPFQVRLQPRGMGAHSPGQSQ

[9] = molecular target: T5, Cytochrome P450 11B2, mitochondrial (Homo sapiens, UniProt P19099); experiment: Inhibition of human CYP11B2 expressed in V79 cells incubated for 1 hr before 11-deoxycorticosterone substrate addition by HTRF-based assay; assay type: cell-based; method in brief: as §2
T5 sequence (P19099 whole entry): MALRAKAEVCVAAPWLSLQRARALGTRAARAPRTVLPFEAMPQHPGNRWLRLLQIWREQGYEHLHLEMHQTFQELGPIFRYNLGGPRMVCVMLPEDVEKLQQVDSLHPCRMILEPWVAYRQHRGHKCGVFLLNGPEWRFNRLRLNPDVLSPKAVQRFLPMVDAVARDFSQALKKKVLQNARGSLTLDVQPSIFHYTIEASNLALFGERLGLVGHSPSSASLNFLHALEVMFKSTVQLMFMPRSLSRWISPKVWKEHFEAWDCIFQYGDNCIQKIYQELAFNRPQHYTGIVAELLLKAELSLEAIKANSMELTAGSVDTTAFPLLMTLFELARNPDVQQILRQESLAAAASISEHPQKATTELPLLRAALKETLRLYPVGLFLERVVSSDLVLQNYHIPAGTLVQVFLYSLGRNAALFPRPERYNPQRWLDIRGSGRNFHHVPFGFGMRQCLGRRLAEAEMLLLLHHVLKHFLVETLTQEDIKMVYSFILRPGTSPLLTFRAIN

[10] = molecular target: T6, Cytochrome P450 11B1, mitochondrial (Homo sapiens, UniProt P15538); experiment: Inhibition of human CYP11B1 expressed in V79 cells incubated for 1 hr before 11-deoxycortisol substrate addition by HTRF-based assay; assay type: cell-based; method in brief: as §2
T6 sequence (P15538 whole entry): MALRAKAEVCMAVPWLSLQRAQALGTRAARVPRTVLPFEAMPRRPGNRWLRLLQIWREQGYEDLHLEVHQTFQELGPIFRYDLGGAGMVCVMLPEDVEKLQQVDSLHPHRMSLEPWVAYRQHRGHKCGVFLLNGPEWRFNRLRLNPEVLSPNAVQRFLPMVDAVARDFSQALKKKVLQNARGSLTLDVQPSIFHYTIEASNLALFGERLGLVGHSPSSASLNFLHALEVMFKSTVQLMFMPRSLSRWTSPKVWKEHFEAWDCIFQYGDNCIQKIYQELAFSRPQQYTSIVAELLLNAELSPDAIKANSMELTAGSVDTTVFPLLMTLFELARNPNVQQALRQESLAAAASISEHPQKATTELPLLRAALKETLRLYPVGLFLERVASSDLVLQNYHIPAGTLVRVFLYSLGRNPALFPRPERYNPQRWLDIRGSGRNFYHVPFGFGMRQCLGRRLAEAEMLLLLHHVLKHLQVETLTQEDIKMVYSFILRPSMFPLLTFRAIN

Homo sapiens [11] = species: Homo sapiens; experiment: Selectivity index, ratio of IC50 for CYP3A4 (unknown origin) to IC50 for human CYP11B2
Homo sapiens [12] = species: Homo sapiens; experiment: Selectivity index, ratio of IC50 for CYP2D6 (unknown origin) to IC50 for human CYP11B2
Rhesus monkey [13] = experiment: Dose normalized AUC in rhesus monkey at 1 mg/kg, po or 0.5 mg/kg, iv by LC-MS/MS method; assay type: ADME, organism-based, Macaca mulatta; settings: in vivo
Homo sapiens [14] = species: Homo sapiens; experiment: Selectivity index, ratio of IC50 for CYP2C9 (unknown origin) to IC50 for human CYP11B2
[15] = Intrinsic clearance in rhesus monkey liver microsomes at […] incubated for 10 mins before NADPH addition by LC/MS method; assay type: ADME, Macaca mulatta; settings: read-out: CLH
[16] = Plasma clearance in rhesus monkey at 1 mg/kg, po or 0.5 mg/kg, iv by LC-MS/MS method; assay type: ADME, organism-based, Macaca mulatta
[17] = Oral bioavailability in rhesus monkey at 1 mg/kg by LC-MS/MS method; assay type: ADME, organism-based, Macaca mulatta; settings: in vivo
Rhesus monkey [18] = settings: Macaca mulatta; 1 mg/kg

Cytochrome P450 3A4, sequence (P08684 whole entry): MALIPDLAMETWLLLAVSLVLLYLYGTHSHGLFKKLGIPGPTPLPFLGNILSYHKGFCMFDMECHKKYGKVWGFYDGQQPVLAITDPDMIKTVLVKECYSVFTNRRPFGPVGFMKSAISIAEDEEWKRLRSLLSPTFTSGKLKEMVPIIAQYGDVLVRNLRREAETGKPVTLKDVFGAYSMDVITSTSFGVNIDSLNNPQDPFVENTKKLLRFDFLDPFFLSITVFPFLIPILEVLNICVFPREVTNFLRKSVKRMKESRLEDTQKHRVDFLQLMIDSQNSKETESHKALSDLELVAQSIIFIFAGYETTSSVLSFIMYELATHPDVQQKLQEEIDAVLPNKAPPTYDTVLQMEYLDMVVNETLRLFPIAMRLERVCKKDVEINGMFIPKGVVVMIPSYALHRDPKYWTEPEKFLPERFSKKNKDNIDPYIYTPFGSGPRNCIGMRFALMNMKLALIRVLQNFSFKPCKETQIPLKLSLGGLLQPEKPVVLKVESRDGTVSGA
Cytochrome P450 2D6, sequence (P10635 whole entry): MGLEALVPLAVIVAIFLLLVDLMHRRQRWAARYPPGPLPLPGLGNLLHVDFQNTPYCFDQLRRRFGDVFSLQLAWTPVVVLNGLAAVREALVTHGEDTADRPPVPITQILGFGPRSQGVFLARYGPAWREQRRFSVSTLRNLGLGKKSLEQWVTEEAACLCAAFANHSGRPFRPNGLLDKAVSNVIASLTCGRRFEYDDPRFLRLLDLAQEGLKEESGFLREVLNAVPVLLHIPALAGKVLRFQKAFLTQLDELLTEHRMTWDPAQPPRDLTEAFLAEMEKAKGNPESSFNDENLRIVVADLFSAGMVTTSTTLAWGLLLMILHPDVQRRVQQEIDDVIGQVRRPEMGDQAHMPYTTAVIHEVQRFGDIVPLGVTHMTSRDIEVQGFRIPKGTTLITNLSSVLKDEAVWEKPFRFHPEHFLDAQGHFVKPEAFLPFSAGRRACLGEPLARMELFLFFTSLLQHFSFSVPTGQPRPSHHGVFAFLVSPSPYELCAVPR
Cytochrome P450 2C9, sequence (P11712 whole entry): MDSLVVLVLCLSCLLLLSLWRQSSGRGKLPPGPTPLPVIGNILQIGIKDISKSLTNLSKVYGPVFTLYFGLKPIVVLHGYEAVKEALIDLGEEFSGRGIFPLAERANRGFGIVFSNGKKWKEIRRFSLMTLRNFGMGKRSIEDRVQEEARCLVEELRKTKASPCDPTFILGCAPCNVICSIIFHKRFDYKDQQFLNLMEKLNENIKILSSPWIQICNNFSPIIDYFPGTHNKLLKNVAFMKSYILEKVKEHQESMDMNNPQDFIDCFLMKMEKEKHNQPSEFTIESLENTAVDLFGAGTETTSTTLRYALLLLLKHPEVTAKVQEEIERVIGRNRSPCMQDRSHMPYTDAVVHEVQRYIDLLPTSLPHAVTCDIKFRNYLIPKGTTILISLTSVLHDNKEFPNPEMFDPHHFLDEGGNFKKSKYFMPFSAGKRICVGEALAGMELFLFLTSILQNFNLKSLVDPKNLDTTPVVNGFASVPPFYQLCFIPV

CC(C)(O)c1cncc(-c2nc3cc(F)c(F)cc3n2C2CC2)c1
inhibition (INH) (Cytochrome P450 2C9): Not Active | inhibition (INH) [1]: Not Active | IC50 [2]: > 10000 nM | AUC/dose (Rattus norvegicus): 6.55 µM·kg·h/mg | Ratio IC50 (Homo sapiens [3]): 140 | inhibition (V79): Active | bioavailability [4]: 94% | IC50 (Cytochrome P450 3A4): > 50000 nM | fraction unbound at 4 h [5]: 0.14 | clearance [6]: 7 mL/min/kg | Ratio IC50 (Homo sapiens [7]): 500 | CLint scaled [8]: < 20 mL/min/kg | inhibition (INH) (Cytochrome P450 2D6): Not Active | IC50 (Aromatase): 1270 nM | IC50 (Steroid 21-hydroxylase): > 10000 nM

Fc1ccc2nc(-c3cccnc3)n(C3CC3)c2c1
AUC/dose (Rattus norvegicus): 1.82 µM·kg·h/mg | Ratio IC50 (Homo sapiens [3]): 100 | bioavailability [4]: 77% | fraction unbound at 4 h [5]: 0.15 | clearance [6]: 28 mL/min/kg | CLint scaled [8]: 28 mL/min/kg | IC50 [9]: 4 nM | IC50 [10]: 401 nM

Fc1cc2nc(-c3cccnc3)n(C3CC3)c2cc1F
inhibition (INH) [1]: Not Active | AUC/dose (Rattus norvegicus): 1.32 µM·kg·h/mg | Ratio IC50 (Homo sapiens [3]): 176 | inhibition (V79): Active | bioavailability [4]: 92% | fraction unbound at 4 h [5]: 0.15 | clearance [6]: 43 mL/min/kg | CLint scaled [8]: < 20 mL/min/kg | IC50 [9]: 2.1 nM | IC50 [10]: 370 nM

Cn1c(-c2cccnc2)nc2ccc(F)cc21
AUC/dose (Rattus norvegicus): 0.56 µM·kg·h/mg | Ratio IC50 (Homo sapiens [3]): 56 | bioavailability [4]: 37% | fraction unbound at 4 h [5]: 0.25 | clearance [6]: 59 mL/min/kg | CLint scaled [8]: 30 mL/min/kg | IC50 [9]: 12 nM | IC50 [10]: 677 nM

CC1(n2c(-c3cccnc3)nc3ccc(F)cc32)CC1
AUC/dose (Rattus norvegicus): 0.2 µM·kg·h/mg | Ratio IC50 (Homo sapiens [3]): 179 | bioavailability [4]: 32% | fraction unbound at 4 h [5]: 0.19 | clearance [6]: 131 mL/min/kg | CLint scaled [8]: 82 mL/min/kg | IC50 [9]: 16 nM | IC50 [10]: 2860 nM

Cc1c(F)cncc1-c1nc2cc(F)c(F)cc2n1C1CC1
Ratio IC50 (Homo sapiens [11]): > 1000 | inhibition (INH) [1]: Not Active | IC50 [2]: > 10000 nM | Ratio IC50 (Homo sapiens [3]): 553 | inhibition (V79): Active | Ratio IC50 (Homo sapiens [12]): > 1000 | AUC/dose (Rhesus monkey [13]): 2.49 µM·kg·h/mg | IC50 (Cytochrome P450 3A4): 8240 nM | Ratio IC50 (Homo sapiens [14]): > 1000 | IC50 [9]: 0.5 nM | IC50 [10]: 258 nM | CLint scaled [15]: < 20 mL/min/kg | clearance [16]: 19 mL/min/kg | IC50 (Steroid 21-hydroxylase): > 10000 nM | bioavailability [17]: 88%

N#Cc1ccc(C2CCCc3cncn32)cc1 (stereo not given)
inhibition (Rhesus monkey [18]): Active

From ChEMBL document CHEMBL3580617, “Discovery of Benzimidazole CYP11B2 Inhibitors with in Vivo Activity in Rhesus Monkeys” (ACS Med Chem Lett, 2015)
